Results taken from ChEMBL document CHEMBL4311965, “Antimicrobial activity of amphipathic α,α-disubstituted β-amino amide derivatives against ESBL - CARBA producing multi-resistant bacteria; effect of halogenation, lipophilicity and cationic character” (Eur J Med Chem, 2019).
Converted amounts (≈) assume the structure as drawn.

What was measured:
Pseudomonas aeruginosa [1] = experiment: Antibacterial activity against multidrug-resistant Pseudomonas aeruginosa 50692520 producing Verona integron encoded metallo beta-lactamse cultured in MHB medium assessed as reduction in bacterial growth incubated for 24 hrs by microdilution susceptibility test; format: functional; conditions: Pseudomonas aeruginosa, 50692520, 24 h
Procedure, shortened: (§1)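 Broth microdilution per CLSI M07-A9 (modified). Working solutions made from concentrated DMSO stocks kept at r.t., diluted in double-distilled water, final DMSO <1%. Inoculum 1–1.2 x 10⁶ cells/mL in Mueller-Hinton broth, mixed 1:1 with compound. 37 °C, 24 h, four parallels. Read as OD₆₀₀. Where precipitation left residual OD, the point of major OD decrease was taken as the inhibitory concentration.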

Pseudomonas aeruginosa [2] = experiment: Antibacterial activity against multidrug-resistant Pseudomonas aeruginosa K34-73 producing Verona integron encoded metallo beta-lactamse-4 cultured in MHB medium assessed as reduction in bacterial growth incubated for 24 hrs by microdilution susceptibility test; format: functional; conditions: K34-73, 24 h; procedure, shortened: as §1
Staphylococcus aureus [3] = experiment: Antibacterial activity against multidrug-resistant Staphylococcus aureus N315 cultured in MHB medium assessed as reduction in bacterial growth incubated for 24 hrs by microdilution susceptibility test; format: functional; conditions: N315, 24 h; procedure, shortened: as §1
Staphylococcus aureus [4] = experiment: Antibacterial activity against Staphylococcus aureus ATCC 9144 cultured in MHB medium assessed as no bacterial growth incubated at 37 degC for 24 hrs by microdilution susceptibility test; format: functional; conditions: ATCC 9144, 24 h
Procedure, shortened: (§2)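 Broth microdilution per CLSI M07-A9 with modifications. Inoculum about 2.5–3 x 10⁴ cells/mL in Mueller-Hinton broth, mixed 1:1 with test derivative. DMSO stocks diluted in double-distilled water, final DMSO <1%. Incubation 24 h at 37 °C (20 °C for C. glutamicum). Growth and sterility controls included; oxytetracycline reference.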

Escherichia coli [5] = experiment: Antibacterial activity against multidrug-resistant Escherichia coli 50739822 producing New Delhi metallo-beta-lactamase-1 cultured in MHB medium assessed as reduction in bacterial growth incubated for 24 hrs by microdilution susceptibility test; format: functional; conditions: Escherichia coli, 50739822, 24 h; procedure, shortened: as §1
Acinetobacter baumannii [6] = experiment: Antibacterial activity against multidrug-resistant Acinetobacter baumannii K55-13 producing oxcillinase-24 cultured in MHB medium assessed as reduction in bacterial growth incubated for 24 hrs by microdilution susceptibility test; format: functional; conditions: K55-13, 24 h; procedure, shortened: as §1
Escherichia coli [7] = experiment: Antibacterial activity against multidrug-resistant Escherichia coli 50857972 producing imipenem-type carbapenemase-26 cultured in MHB medium assessed as reduction in bacterial growth incubated for 24 hrs by microdilution susceptibility test; format: functional; conditions: Escherichia coli, 50857972, 24 h; procedure, shortened: as §1
Acinetobacter baumannii [8] = experiment: Antibacterial activity against multidrug-resistant Acinetobacter baumannii K44-35 producing oxcillinase-23 cultured in MHB medium assessed as reduction in bacterial growth incubated for 24 hrs by microdilution susceptibility test; format: functional; conditions: K44-35, 24 h; procedure, shortened: as §1
Escherichia coli [9] = experiment: Antibacterial activity against multidrug-resistant Escherichia coli 50639799 producing Verona integron encoded metallo beta-lactamse-29 cultured in MHB medium assessed as reduction in bacterial growth incubated for 24 hrs by microdilution susceptibility test; format: functional; conditions: Escherichia coli, 50639799, 24 h; procedure, shortened: as §1
Enterococcus faecium [10] = experiment: Antibacterial activity against multidrug-resistant Enterococcus faecium 50901530 cultured in BHIB medium assessed as reduction in bacterial growth incubated for 24 hrs by microdilution susceptibility test; format: functional; conditions: Enterococcus faecium, 50901530, 24 h
Procedure, shortened: (§3)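 Enterococci grown in Brain Heart Infusion broth, otherwise broth microdilution per CLSI M07-A9 (modified). Concentrated DMSO stocks kept at r.t. and diluted in double-distilled water, final DMSO <1%. Inoculum 1–1.2 x 10⁶ cells/mL mixed 1:1 with compound. 37 °C, 24 h, four parallels. OD₆₀₀ read-out, lowest concentration with no growth.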

Klebsiella pneumoniae [11] = experiment: Antibacterial activity against multidrug-resistant Klebsiella pneumoniae 50625602 producing oxcillinase-245 cultured in MHB medium assessed as reduction in bacterial growth incubated for 24 hrs by microdilution susceptibility test; format: functional; conditions: Klebsiella pneumoniae, 50625602, 24 h; procedure, shortened: as §1
Klebsiella pneumoniae [12] = experiment: Antibacterial activity against multidrug-resistant Klebsiella pneumoniae K47-25 producing carbapenemase-2 cultured in MHB medium assessed as reduction in bacterial growth incubated for 24 hrs by microdilution susceptibility test; format: functional; conditions: K47-25, 24 h; procedure, shortened: as §1
Staphylococcus aureus [13] = experiment: Antibacterial activity against multidrug-resistant Staphylococcus aureus NCTC 10442 cultured in MHB medium assessed as reduction in bacterial growth incubated for 24 hrs by microdilution susceptibility test; format: functional; conditions: NCTC 10442, 24 h; procedure, shortened: as §1
Staphylococcus aureus [14] = experiment: Antibacterial activity against multidrug-resistant Staphylococcus aureus 85/2082 cultured in MHB medium assessed as reduction in bacterial growth incubated for 24 hrs by microdilution susceptibility test; format: functional; conditions: 85/2082, 24 h; procedure, shortened: as §1
[15] = Selectivity index, ratio of EC50 for hemolytic activity against human RBC to MIC for antibacterial activity against Staphylococcus aureus ATCC 9144; format: toxicity; conditions: human red blood cells (RBC)
Procedure, shortened: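 Selectivity index is the RBC haemolysis EC50 divided by the MIC against the E. coli or S. aureus reference strain.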

Enterococcus faecium [16] = experiment: Antibacterial activity against multidrug-resistant Enterococcus faecium 50673722 cultured in BHIB medium assessed as reduction in bacterial growth incubated for 24 hrs by microdilution susceptibility test; format: functional; conditions: Enterococcus faecium, 50673722, 24 h; procedure, shortened: as §3
Pseudomonas aeruginosa [17] = experiment: Antibacterial activity against multidrug-resistant Pseudomonas aeruginosa 50692172 producing New Delhi metallo-beta-lactamase-1 cultured in MHB medium assessed as reduction in bacterial growth incubated for 24 hrs by microdilution susceptibility test; format: functional; conditions: Pseudomonas aeruginosa, 50692172, 24 h; procedure, shortened: as §1
Pseudomonas aeruginosa [18] = experiment: Antibacterial activity against multidrug-resistant Pseudomonas aeruginosa K44-24 producing imipenem-type carbapenemase-14 cultured in MHB medium assessed as reduction in bacterial growth incubated for 24 hrs by microdilution susceptibility test; format: functional; conditions: K44-24, 24 h; procedure, shortened: as §1
Staphylococcus aureus [19] = experiment: Antibacterial activity against multidrug-resistant Staphylococcus aureus IHT 99040 cultured in MHB medium assessed as reduction in bacterial growth incubated for 24 hrs by microdilution susceptibility test; format: functional; conditions: IHT 99040, 24 h; procedure, shortened: as §1
Klebsiella pneumoniae [20] = experiment: Antibacterial activity against multidrug-resistant Klebsiella pneumoniae 50667959 producing Verona integron encoded metallo beta-lactamse-1 cultured in MHB medium assessed as reduction in bacterial growth incubated for 24 hrs by microdilution susceptibility test; format: functional; conditions: Klebsiella pneumoniae, 50667959, 24 h; procedure, shortened: as §1
Pseudomonas aeruginosa [21] = experiment: Antibacterial activity against Pseudomonas aeruginosa PA01 DSM 19880 (ATCC 15692) cultured in MHB medium assessed as no bacterial growth incubated at 37 degC for 24 hrs by microdilution susceptibility test; format: functional; conditions: PAO1 DSM 19880 (ATCC 15692); procedure, shortened: as §2
Pseudomonas aeruginosa [22] = experiment: Antibacterial activity against multidrug-resistant Pseudomonas aeruginosa K34-7 producing Verona integron encoded metallo beta-lactamse-2 cultured in MHB medium assessed as reduction in bacterial growth incubated for 24 hrs by microdilution susceptibility test; format: functional; conditions: K34-7, 24 h; procedure, shortened: as §1
Escherichia coli [23] = experiment: Antibacterial activity against multidrug-resistant Escherichia coli 50579417 producing oxcillinase-48 cultured in MHB medium assessed as reduction in bacterial growth incubated for 24 hrs by microdilution susceptibility test; format: functional; conditions: Escherichia coli, 50579417, 24 h; procedure, shortened: as §1
[24] = test system: Corynebacterium glutamicum; experiment: Antibacterial activity against Corynebacterium glutamicum ATCC 13032 cultured in MHB medium assessed as no bacterial growth incubated at 20 degC for 24 hrs by microdilution susceptibility test; format: functional; conditions: ATCC 13032, 24 h; procedure, shortened: as §2

| SMILES | MIC (Pseudomonas aeruginosa [1]) [µg/mL] | MIC (Pseudomonas aeruginosa [2]) [µg/mL] | MIC (Staphylococcus aureus [3]) [µg/mL] | MIC (Staphylococcus aureus [4]) [µg/mL] | MIC (Escherichia coli [5]) [µg/mL] | MIC (Acinetobacter baumannii [6]) [µg/mL] | MIC (Escherichia coli [7]) [µg/mL] | MIC (Acinetobacter baumannii [8]) [µg/mL] | MIC (Escherichia coli [9]) [µg/mL] | MIC (Enterococcus faecium [10]) [µg/mL] | MIC (Klebsiella pneumoniae [11]) [µg/mL] | MIC (Klebsiella pneumoniae [12]) [µg/mL] | MIC (Staphylococcus aureus [13]) [µg/mL] | MIC (Staphylococcus aureus [14]) [µg/mL] | selectivity ratio [15] | MIC (Enterococcus faecium [16]) [µg/mL] | MIC (Pseudomonas aeruginosa [17]) [µg/mL] | MIC (Pseudomonas aeruginosa [18]) [µg/mL] | MIC (Staphylococcus aureus [19]) [µg/mL] | MIC (Klebsiella pneumoniae [20]) [µg/mL] | further results |
| --- | --- | --- | --- | --- | --- | --- | --- | --- | --- | --- | --- | --- | --- | --- | --- | --- | --- | --- | --- | --- | --- |
| N=C(N)NCCNC(=O)C(CNC(=N)N)(Cc1cc(Br)cc(Br)c1)Cc1cc(Br)cc(Br)c1 | 4 (≈ 5.63 µM) | 16 (≈ 22.5 µM) | 2 (≈ 2.81 µM) | 1 (≈ 1.41 µM) | 8 (≈ 11.3 µM) | 16 (≈ 22.5 µM) | 8 (≈ 11.3 µM) | 16 (≈ 22.5 µM) | 8 (≈ 11.3 µM) | 4 (≈ 5.63 µM) | 16 (≈ 22.5 µM) | 32 (≈ 45 µM) | 2 (≈ 2.81 µM) | 2 (≈ 2.81 µM) | 206 | 4 (≈ 5.63 µM) | 8 (≈ 11.3 µM) | 16 (≈ 22.5 µM) | 2 (≈ 2.81 µM) | 16 (≈ 22.5 µM) | MIC (Pseudomonas aeruginosa [21]): 4 µg/mL (≈ 5.63 µM); MIC (Pseudomonas aeruginosa [22]): 16 µg/mL (≈ 22.5 µM); MIC (Escherichia coli [23]): 8 µg/mL (≈ 11.3 µM); MIC [24]: 0.25 µg/mL (≈ 0.352 µM) |
| N=C(N)NCCNC(=O)C(CNC(=N)N)(Cc1cc(C(F)(F)F)cc(C(F)(F)F)c1)Cc1cc(C(F)(F)F)cc(C(F)(F)F)c1 | 16 (≈ 24 µM) | 16 (≈ 24 µM) | 4 (≈ 5.99 µM) | 2 (≈ 3 µM) | 32 (≈ 47.9 µM) | > 32 | 32 (≈ 47.9 µM) | > 32 | 16 (≈ 24 µM) | 4 (≈ 5.99 µM) | > 32 | > 32 | 8 (≈ 12 µM) | 8 (≈ 12 µM) | 101 | 8 (≈ 12 µM) | 32 (≈ 47.9 µM) | 32 (≈ 47.9 µM) | 8 (≈ 12 µM) | > 32 | MIC (Pseudomonas aeruginosa [21]): 4 µg/mL (≈ 5.99 µM); MIC (Pseudomonas aeruginosa [22]): 32 µg/mL (≈ 47.9 µM); MIC (Escherichia coli [23]): 32 µg/mL (≈ 47.9 µM); MIC [24]: 0.5 µg/mL (≈ 0.749 µM) |
| NCCNC(=O)C(CN)(Cc1ccc(F)c2ccccc12)Cc1ccc(F)c2ccccc12 | > 32 | 32 (≈ 71.5 µM) | 16 (≈ 35.8 µM) | 4 (≈ 8.94 µM) | 16 (≈ 35.8 µM) | 32 (≈ 71.5 µM) | 8 (≈ 17.9 µM) | > 32 | 16 (≈ 35.8 µM) | 16 (≈ 35.8 µM) | 8 (≈ 17.9 µM) | 32 (≈ 71.5 µM) | 8 (≈ 17.9 µM) | 8 (≈ 17.9 µM) | 19 | 16 (≈ 35.8 µM) | > 32 | 32 (≈ 71.5 µM) | 16 (≈ 35.8 µM) | 8 (≈ 17.9 µM) | MIC (Pseudomonas aeruginosa [21]): 8 µg/mL (≈ 17.9 µM); MIC (Pseudomonas aeruginosa [22]): > 32 µg/mL; MIC (Escherichia coli [23]): 8 µg/mL (≈ 17.9 µM); MIC [24]: 2 µg/mL (≈ 4.47 µM) |
